# Read-outs that look alike come from different tables or passages of the source.
# What was measured:
# [1] = intracerebroventricular injection of 10 nmol; cited from earlier work
# [2] = tested on: COX-2 in primary human leukocytes; conditions: unclear which pyrazolone(s) were added; cited from earlier work
# [3] = tested on: COX-2 in murine macrophages; conditions: unclear which pyrazolone(s) were added; cited from earlier work
# [4] = cited from earlier work
# [5] = cited from earlier work; remark: listed apart in the source
# [6] = tested on: PGE2 formation in brain tissue from COX-1−/− mice; type: biochemical; conditions: 0.8 µM; brain tissue from LPS stimulated COX-1−/− mice
# [7] = tested on: COX activity (PGE2 and 6-keto-PGF1α formation) in brain homogenates; experiment: Inhibition of COX activity in tissue extract; type: biochemical, C57BL/6 mice
# Outline: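 C57BL/6 mouse brain homogenate prepared on ice in 50 mM Tris pH 7.4 with 1 mM phenol and protease inhibitors. 20 µg homogenate preincubated with test compound or vehicle. 150 µM arachidonic acid added at 37°C. Stopped after 5 min by acidifying to pH 2.5 with formic acid and chilling. Prostanoids extracted with ethyl acetate/hexane (7:1). PGE2 and 6-keto-PGF1α quantified by GC-MS/MS.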
# [8] = in vivo
smiles,measurement,setting,value
"CCCCC/C=C\C/C=C\C/C=C\C/C=C\CCCC(=O)Nc1ccc(O)cc1 [AM404, N-arachidonoylaminophenol]",antinociception,[1],Antinociception was observed
"Cc1c(N(C)CS(=O)(=O)[O-])c(=O)n(-c2ccccc2)n1C.[Na+] [compound 1, sodium N-(2,3-dimethyl-5-oxo-1-phenyl-3-pyrazolin-4-yl)-N-methylaminomethanesulphonate]",activity against COX-2,[2],~21 µg/mL
same,activity against COX-2,[3],approximately 12 µg ml^−1
same,time detectable in the serum,[4]; following intravenous administration,about 15 min
same,detectability in the serum after oral intake,[4]; oral intake,not detectable
"CNc1c(C)n(C)n(-c2ccccc2)c1=O [compound 2, 4-methylaminoantipyrine]",concentration in the cerebrospinal fluid,[5],5 to 30 µg/mL
same,bioavailability,[4]; after oral administration of dipyrone,85%
same,average elimination half-life (t1/2),[4],2.6 to 3.5 h
same,tmax,[4]; time to maximal systemic concentrations,1.2 to 2.0 h
"Cc1c(N)c(=O)n(-c2ccccc2)n1C [compound 3, 4-aminoantipyrine]",concentration in the cerebrospinal fluid,[5],1 to 7 µg/mL
"CCCCC/C=C\C/C=C\C/C=C\C/C=C\CCCC(=O)N(C)c1c(C)n(C)n(-c2ccccc2)c1=O [compound 5, (5Z,8Z,11Z,14Z)-Icosa-5,8,11,14-tetraenoic acid (1,5-dimethyl-3-oxo-2-phenyl-2,3-dihydro-1H-pyrazol-4-yl)-methyl-amide]",formation of PGE2,[6],did not observe any formation of PGE2
same,formation in brain of FAAH−/− mice as compared to wild type mice,dipyrone for 5 days,less than 2%
same,amount in mouse brain cell homogenates,"representative chromatogram, Figure 9 B",2.4 pg/sample
same,lowering of IC50 by the FAAH inhibitor URB532,[7]; inhibition of PGE2 formation in mouse brain homogenates,more than 200 fold
"CCCCC/C=C\C/C=C\C/C=C\C/C=C\CCCC(=O)Nc1c(C)n(C)n(-c2ccccc2)c1=O [compound 6, (5Z,8Z,11Z,14Z)-Icosa-5,8,11,14-tetraenoic acid (1,5-dimethyl-3-oxo-2-phenyl-2,3-dihydro-1H-pyrazol-4-yl)-amide]",amount in mouse brain cell homogenates,"[8]; C57BL/6, mouse",39 pg/sample
same,formation in brain of FAAH−/− mice as compared to wild type mice,"[8]; FAAH−/− knockout compared with wild type (C57BL/6), mouse, 5 days",about 6%
same,effect on PGE2 formation,"[7]; brain homogenates, concentration range 100 nM to 100 µM",no effect

# From article PMC3248997 (Bioorganic & medicinal chemistry, 2011)
